High-throughput results as filed in PubChem.
ABCG2 block = ABCG2 efflux pump inhibitors, primary screen, multiplex with ABCB1, IgMXP3 cells, flow cytometry. Broad substrate specificity ATP-binding cassette transporter ABCG2 (Homo sapiens), Q9UNQ0. JC-1 efflux. inhibition, % at 6.6 µM. 190,000 compounds, 0.1% hits. AID 1325, 2008;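 active means inhibition above 80%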
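Times: 10 min at 25 °C | Test system: Two drug-resistant human cell lines, ABCG2 and ABCB1 | Quantity: 3 million cells/mL final, two lines in 1:1 ratio | Signal: Flow cytometry, 530 nm JC-1 signal | Dosing: Compound at 6.6 µM | Controls: Nicardipine and DMSO wells | Reagent: JC-1 as fluorescent efflux pump substrate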
Measles CPE = compounds protecting cells from measles virus cytopathic effect, primary screen, measles RdRp inhibitor project, single point, MLSMR library, absorbance. 140,000 compounds, 1.5% hits. AID 841, 2007. protection (pct of control), % at 4 µM. Measles virus-infected cells, CPE protection; in the data active means protection mostly above about 24%, no sharp cut-off; inactive means mostly below about 26%
FLuc inhib CS = firefly luciferase enzyme inhibitors, primary screen, artefact control for luciferase-based inhibitor screens, biochemical, luminescence, ATPLite | Luciferin 4-monooxygenase (Photinus pyralis), P08659 | 10 min | inhibition, % at 10 µM | 200,000 compounds, 1.5% hits | AID 1006, 2008;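 active means inhibition above about 50% when tested at 10 µM, limit read from the data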
FLuc stim CS = FLuc activators, initial screening, artefact control for FLuc-dependent activation tests, biochemical, ATPlite luminescence | Luciferin 4-monooxygenase (Photinus pyralis), P08659 | ATPlite luciferase biochemical, 10 min; 0 = ATP-free wells, 1 = DMSO control | activation factor at 10 µM | 200,000 tested, under 10 active | AID 1027, 2008;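 active means luciferase activation factor, scaled between plate controls, of at least 2 with compound at 10 µM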
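assay system = Luciferase/luciferin detection reagent, cell-free biochemical luciferase assay | also added = ATP substrate | times = 10 min post-reagent at room temperature | measured by = luminescence from luciferase reaction | measure = luciferase activation, seen as luminescence increase over controls | benchmarks = low control with PBS replacing ATP, high control enzyme plus ATP without compound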
Redox H2O2 prof = compounds producing H2O2 with reducing agent – biochemical, NIH compound library profiling, artefact control for MLSCN library redox annotation, primary screen | DTT-dependent redox cycling H2O2, phenol red/HRP absorbance; 100% = 100 µM peroxide control, 0% = buffer | activation, % at 10 µM | 200,000 compounds, 0.03% hits;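 active means activation of at least 50% relative to the plate's high and low controls in the primary single-dose screen; inactive means activation below 50%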;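 further: compound incubated with DTT at 0.8 mM final as the reducing agent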
ABCB1 inh = ABCB1 efflux pump inhibitors, primary screen, cell-based, multiplex, flow cytometry, ABCG2 counter-screen; CCRF-Adr cells, JC-1 efflux; inhibition, % at 6.6 µM; ATP-dependent translocase ABCB1 (Homo sapiens), P08183; 190,000 compounds, 0.067% hits; in the data active means inhibition above about 40%;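 further: higher value means more JC-1 retained so stronger ABCB1 efflux block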
Target sequence (P08183 whole entry, looked up): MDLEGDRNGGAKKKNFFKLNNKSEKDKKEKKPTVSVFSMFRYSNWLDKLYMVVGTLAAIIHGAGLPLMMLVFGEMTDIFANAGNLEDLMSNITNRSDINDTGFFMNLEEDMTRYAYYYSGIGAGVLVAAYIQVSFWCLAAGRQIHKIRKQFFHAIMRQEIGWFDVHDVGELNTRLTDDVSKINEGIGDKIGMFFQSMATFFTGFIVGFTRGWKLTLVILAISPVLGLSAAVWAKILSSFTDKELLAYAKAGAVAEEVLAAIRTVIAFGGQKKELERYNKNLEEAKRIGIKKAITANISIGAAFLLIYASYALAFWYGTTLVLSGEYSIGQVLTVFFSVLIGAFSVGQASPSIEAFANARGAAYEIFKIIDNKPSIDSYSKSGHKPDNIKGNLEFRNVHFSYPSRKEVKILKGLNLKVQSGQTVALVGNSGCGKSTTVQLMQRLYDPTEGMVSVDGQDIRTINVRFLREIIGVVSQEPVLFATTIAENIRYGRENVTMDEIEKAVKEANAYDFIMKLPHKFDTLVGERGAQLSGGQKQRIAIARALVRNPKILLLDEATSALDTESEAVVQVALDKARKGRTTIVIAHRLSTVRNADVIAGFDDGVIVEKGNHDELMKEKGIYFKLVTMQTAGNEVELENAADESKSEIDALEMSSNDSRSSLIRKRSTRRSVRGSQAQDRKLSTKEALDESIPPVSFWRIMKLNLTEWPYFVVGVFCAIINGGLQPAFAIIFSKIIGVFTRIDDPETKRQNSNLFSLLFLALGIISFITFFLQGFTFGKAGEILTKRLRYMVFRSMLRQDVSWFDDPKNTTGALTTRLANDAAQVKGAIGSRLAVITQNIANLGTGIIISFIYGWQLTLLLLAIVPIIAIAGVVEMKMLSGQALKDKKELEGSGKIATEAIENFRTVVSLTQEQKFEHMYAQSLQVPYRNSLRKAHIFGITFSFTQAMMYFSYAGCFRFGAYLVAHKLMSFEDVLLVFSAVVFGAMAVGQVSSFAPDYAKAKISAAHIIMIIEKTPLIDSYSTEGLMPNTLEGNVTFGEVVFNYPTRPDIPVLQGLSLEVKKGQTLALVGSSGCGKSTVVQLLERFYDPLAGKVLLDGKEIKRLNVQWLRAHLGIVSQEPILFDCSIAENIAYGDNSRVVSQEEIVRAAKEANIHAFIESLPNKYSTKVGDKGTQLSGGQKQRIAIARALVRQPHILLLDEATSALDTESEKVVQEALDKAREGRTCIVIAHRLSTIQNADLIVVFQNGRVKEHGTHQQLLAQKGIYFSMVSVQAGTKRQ
Each line names hits and unclear results; the compound was inactive in the other large screens. Rows were chosen to be rich in hits. Some 2.7% of all compounds tested hit in one or more screens of this group.

CC(C)c1ccc(-n2nc3ccc(N)cc3n2)cc1	FLuc inhib CS 87.3 (no result: Measles CPE)
O=C(Nc1ccccn1)c1csc2c1CCCC2	none (no result: Measles CPE)
Cc1ccc2c(O)c(C)c(=O)[nH]c2n1	none (no result: Measles CPE)
O=C1CC2C(=O)NCCN2C(=NC(=O)c2ccc(Cl)cc2)N1 (configuration not stated)	none (no result: Measles CPE)
CN1CCN(C(=O)c2ccc3c(=O)n(-c4ccc(F)cc4)c(=S)[nH]c3c2)CC1	none (no result: Measles CPE)
CC(=O)OC1=C(C#N)Cn2ccc3cccc1c32	Measles CPE 57.5
CCCCNc1c(C(=O)OCC)c(=O)[nH]c2ccccc12	none
c1coc(-c2nnc3sc(Cc4cccs4)nn23)c1	none
N#CC1=C(N)N2C(=C(C#N)C13CCCC3)Nc1ccccc12	none (no result: Measles CPE)
CCn1c(CN2CCN(CCO)CC2)nc2ccccc21	none (no result: Measles CPE)
CC1=NOC(=O)/C1=C/c1ccc(N(C)C)cc1	none
CCOC(=O)CC1CCCCN1Cc1cn[nH]c1-c1ccc(F)cc1F (configuration not stated)	none (no result: Measles CPE)
CC1CCCCC1NC(=O)Cn1ncc2ccccc21 (configuration not stated)	none
Clc1cccc(/C=N/Nc2ncnc3ccccc23)c1	none
CCOc1cc(/C=N/NC(N)=O)cc(Br)c1OCC(=O)Nc1ccccc1C	none
CCCCNC1=CC(=O)C(=O)c2ccccc21	none (no result: Measles CPE)
CCOC(=O)Cn1c(-c2nonc2NC(=O)c2ccccc2F)nc2ccccc21	Measles CPE 50
Oc1ccc(/C=C/c2cc(O)cc(O)c2)cc1	FLuc inhib CS 80
CCOC(=O)N1CCN(C(=O)c2ccc3c(=O)n(-c4ccc(F)cc4)c(=S)[nH]c3c2)CC1	Measles CPE 27.5
NNc1nc(-c2ccccc2)nc2sc3c(c12)CCCC3	FLuc inhib CS 84
COc1ccc(C(=O)Nn2c(SCC(=O)NCc3ccco3)nc3ccccc3c2=O)cc1	FLuc inhib CS 54
Clc1nnc(N/N=C/c2ccccc2)c2ccccc12	FLuc inhib CS 69
CN1/C(=C\C(=O)c2cccnc2)Sc2ccccc21	FLuc inhib CS 55 (no result: Measles CPE)
COc1ccc(OC)c2sc(N3CCc4ccccc4C3)nc12	none (no result: Measles CPE)
CSc1nnc2c3ccccc3n(Cc3ccccc3)c2n1	none
CCC(=O)c1ccc(/C=C/c2nc3ccccc3n2C)o1	FLuc inhib CS 78.9 (no result: Measles CPE)
CCC(=O)Nc1cccc(-c2cnc3ccccc3n2)c1	Measles CPE 40.5
CCOC(=O)CCSc1nc(C)c2ccccc2n1	Measles CPE 56
Cc1cc(C)nc(N2CCN(C(=O)c3ccc(S(=O)(=O)N4CCCCCC4)cc3)CC2)n1	none (no result: Measles CPE)
CCNc1nnc(-c2ccc(C)cc2)o1	Measles CPE 38.6
O=C(CN1C(=O)COc2ccccc21)NCCCN1CCN(Cc2ccccc2)CC1	none
O=C(N/N=C/c1ccsc1)c1ccc2ccccc2n1	none (no result: Measles CPE)
Cc1ccc(C(=O)Nc2ccc3c(c2)nc2n3CCSC2)cc1	FLuc inhib CS 62
CN(C)Cc1ccccc1Cc1ccccc1	Measles CPE 37.5
C/C(=N\N1CCN(c2ccccc2)CC1)c1ccco1	none
COc1ccc(NC(=O)Nc2ccccc2C(N)=O)cc1	FLuc inhib CS 84 (no result: Measles CPE)
OCCCc1nc2n(n1)C(c1cccs1)C=C(c1ccccc1)N2 (configuration not stated)	Measles CPE 64
CCCn1c(=O)c(C(=O)OCC)c(O)c2cc(Br)ccc21	none (no result: Measles CPE)
c1ccc(-c2noc(-c3ccc4c(c3)OCO4)n2)cc1	FLuc inhib CS 69 (no result: Measles CPE)
CCn1c(-c2cc3c(C(F)(F)F)nn(C)c3s2)n[nH]c1=S	none
Cc1nc2nc3c(c(=O)n2[nH]1)CCCC3	Measles CPE 29.0
CCCn1nnnc1SCC(=O)N1CCOCC1	none
O=C(Nc1nc(-c2cccs2)cs1)c1cccc(S(=O)(=O)N2CCCCC2)c1	Measles CPE 32
N#CCSc1ccc(-c2nc3ccccc3[nH]2)cn1	FLuc inhib CS 58 (no result: Measles CPE)
COc1cccc(C(=O)/C=C2\Sc3ccccc3N2C)c1	FLuc inhib CS 79 (no result: Measles CPE)
COc1ccc(C(=O)N=c2sc3ccccc3n2C)cc1	FLuc inhib CS 69 (no result: Measles CPE)
Cc1cccc2sc(NC(=O)Cn3cccc3)nc12	Measles CPE 77
COc1ccnc(Oc2ccc(F)cc2)c1C(=O)N/C=N/OCc1ccc(Cl)cc1Cl	Measles CPE 29.3
Clc1ccc(OCCSc2ncccn2)c(Br)c1	FLuc inhib CS 54.2 (no result: Measles CPE)
O=C(Nc1ccc(C(=O)N2CCOCC2)cc1)Nc1ccc(Cl)cc1Cl	none (no result: Measles CPE)
COc1ccc(/C=C/C(=O)C2C(=O)C=C(C)OC2=O)cc1O (configuration not stated)	FLuc inhib CS 83
COc1ccc(-c2c(C)n([O-])c3c([n+]2=O)CCCC3)cc1OC	none (no result: Measles CPE)
COC(=O)C1=C(C)N(CCCC(=O)O)C(=O)NC1c1cccs1 (configuration not stated)	ABCB1 inh 44.9
COc1ccc(CCN2C(=O)c3cccc4c(C(=O)N5CCCCC5)ccc(c34)C2=O)cc1OC	none
CC(=O)Oc1ccc(C(=O)Nc2ccccc2C(=O)NCC(C)C)cc1	Measles CPE 54.0
CCN(CC)Cc1cc(NC2=NS(=O)(=O)c3ccccc32)ccc1OC(=O)c1ccccc1	none
Cc1nc(-c2coc3cc(OCC(=O)O)ccc3c2=O)cs1	FLuc inhib CS 77.6
Cc1cc(C)cc(NC(=O)CSc2ccc(-c3cccs3)nn2)c1	Measles CPE 41
Nc1cnc(Br)cc1Br	none
COc1cc(OC)cc(C(=O)N=c2sc3ccccc3n2C)c1	none (no result: Measles CPE)
COc1ccccc1Nc1nc(N)nc(CSc2ncccn2)n1	none
CCN1C(=O)C2(Nc3ccccc3-c3nc4ccccc4n32)c2cc(OC)ccc21 (configuration not stated)	ABCB1 inh 53.5
CCC1(c2ccc(F)cc2)NC(=O)N(CC(=O)N2CCOCC2)C1=O (configuration not stated)	none (no result: ABCG2 block, Measles CPE, ABCB1 inh)
Cc1cc(C(=O)Nc2ccc3c(c2)OCCO3)co1	FLuc inhib CS 75
N#Cc1ccc(/C=N/NC(=O)CCc2ccc(S(=O)(=O)N3CCOCC3)cc2)cc1	none
CC(=O)Oc1ccc2oc(C)c(C(=O)N3CCOCC3)c2c1	Measles CPE 39.3
CCC(C)(C(=O)NC1CCCC1)N(Cc1cccs1)C(=O)c1ccc2c(c1)OCO2 (configuration not stated)	none
